The Km is the substrate concentration at which the rate is half of its maximum. What is called kcat/Km is the second-order rate constant that governs catalysis at low substrate concentration. Broadly, the Kd is the equilibrium constant for the complex coming apart.

Series [1] has as its system Nc1ncnc2c1ncn2[C@@H]1O[C@H](COP(=O)(O)OP(=O)(O)OP(=O)(O)O)[C@@H](O)[C@H]1O. The series is described as follows: purified protein. In kind it is biochemical, Methylorubrum extorquens. The following applies: printed as D180X; 55 μM HOCbl (reduced to cob(I)alamin), ATP 0.5-300 μM.
Series [2] deals with PduO-type ATP-dependent cob(I)alamin adenosyltransferase (ATR) (Methylorubrum extorquens, UniProt C5AZG1, DEL180-190). Description: isothermal titration calorimetry. It counts as binding. The method, boiled down: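 Recombinant His-tagged M. extorquens ATR, D180X mutant, expressed in E. coli BL21(DE3) and Ni-NTA purified. 40–45 μM protein in 50 mM HEPES pH 8, 0.3 M KCl, 10 mM MgCl2, 5% glycerol at 4 °C, titrated with 45 aliquots of 1–2 mM ATP or AdoCbl. KA, ΔH° and ΔS° were obtained from two-site (ATP) or single-site (AdoCbl) fits, in triplicate.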
(In ITC the heat of successive injections is recorded.)

Substrate in the series “purified protein”: Nc1ncnc2c1ncn2[C@@H]1O[C@H](COP(=O)(O)OP(=O)(O)OP(=O)(O)O)[C@@H](O)[C@H]1O
Description: purified protein. In kind it is biochemical, Methylorubrum extorquens. To be noted: apparent; 55 μM HOCbl (reduced to cob(I)alamin), ATP 0.5-300 μM.

Regarding “PduO-type ATP-dependent cob(I)alamin adenosyltransferase (ATR) (Methylorubrum extorquens AM1; DEL180-190)”, in series [1], the Km was determined as 9.5 ± 1.2 µM, the kcat result is reported as “(2.5 ± 0.1) × 10^−1 s^−1” and the kcat/Km came out at 27000 ± 1000 M⁻¹ s⁻¹.

With `Nc1ncnc2c1ncn2[C@@H]1O[C@H](COP(=O)(O)OP(=O)(O)OP(=O)(O)O)[C@@H](O)[C@H]1O` [ATP], binding in series [2] was characterised by a dissociation constant (Kd) of 480 ± 20 nM.

B1: PduO-type ATP-dependent cob(I)alamin adenosyltransferase (ATR) (Methylorubrum extorquens AM1) (protein)
chain: MVKLNRIYTRTGDQGTTGLANGERRSKADLRVEAYGTVDETNACIGLARLTAEPALDAMLARIQNDLFDLGADLATPPSDKPLGYEPLRIVPAQVQRLETEIDALNANIPPLKSFVLPGGSAAAAALHLARTVCRRAERLVVALSGVESEAISGEALQYLNRLSDFLFVASRAANRDGADDVLWVPGQNR
Take B1: in the series “purified protein”, the Km was 8.4 ± 1.4 µM.
